Data from ChEMBL document CHEMBL4364301 (Eur J Med Chem, 2019).

Legend:
Type in all cases: functional
CWR22R = test: Antiproliferative activity against human 22Rv1 cells assessed as reduction in cell growth incubated for 96 hrs by propidium iodide based 2D monolayer assay; conditions: 22Rv1, 96 h
In short: (§1)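 After 24 h recovery, compound in medium or medium alone (control wells) was added at 10 half-log concentrations from 0.0032 to 100 µM, in triplicate, with at most 0.3% DMSO. After 96 h, wells were PBS-washed, stained with 7 µg/ml PI and 0.1% Triton X-100, and fluorescence read at 530/620 nm. IC50 came from a 4-parameter fit, geometric mean.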

LNCaP = test: Antiproliferative activity against human LNCAP cells assessed as reduction in cell growth incubated for 96 hrs by propidium iodide based 2D monolayer assay; in short: as §1
VCaP = test: Antiproliferative activity against human VCaP cells assessed as reduction in cell growth incubated for 96 hrs by propidium iodide based 2D monolayer assay
In short: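 VCaP cells in RPMI 1640 with 10% FCS at 37 °C, 5% CO2, seeded 4,000–20,000 cells/well and left 24 h before dosing. Compounds from DMSO stocks were diluted in half-log steps in medium, 10 concentrations 0.0032–100 μM, triplicate wells, max 0.3% DMSO. After 96 h, cells were washed, stained with 7 μg/ml propidium iodide plus 0.1% Triton X-100 for 1–2 h at room temperature, and fluorescence read at ex 530/em 620 nm.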

DU-145 = test: Antiproliferative activity against human DU145 cells assessed as reduction in cell growth incubated for 96 hrs by propidium iodide based 2D monolayer assay; conditions: DU-145, 96 h; in short: as §1

Row | SMILES | IC50 (CWR22R) [µM] | IC50 (LNCaP) [µM] | IC50 (VCaP) [µM] | IC50 (DU-145) [µM]
1 | CC(O)(CS(=O)(=O)c1ccc(OC(F)(F)F)cc1)C(=O)Nc1ccc(S(F)(F)(F)(F)F)cc1 (racemic) | 51.9 | 92.8 | 95.8 | 39.3
2 | CC(O)(CS(=O)(=O)c1cc(C(F)(F)F)cc(C(F)(F)F)c1)C(=O)Nc1ccc(S(F)(F)(F)(F)F)cc1 (racemic) | 12.7 | 13.3 | 15.8 | 24.4
3 | CC(O)(COc1cc(C(F)(F)F)cc(C(F)(F)F)c1)C(=O)Nc1cccc(C(F)(F)C(F)(F)F)c1 (racemic) | 4.5 | 4.7 | 8 | 9.8
4 | CC(O)(CS(=O)(=O)c1cccc(S(F)(F)(F)(F)F)c1)C(=O)Nc1cccc(S(F)(F)(F)(F)F)c1 (racemic) | 15.4 | 11.7 | 19 | 29.4
